Assay [1] concerns B16-F10. The assay can be described thus: Induction of apoptosis in mouse B16F10 cells assessed as necrosis cells at 25 uM incubated for 48 hrs in presence of apoptosis inhibitor z-VAD-fmk by Annexin-V-FITC/propidium iodide staining-based flow cytometric analysis (reference value: 0.558%). Format: functional. For orientation: Flow cytometry measures light scatter and fluorescence of single cells or particles in a stream.

Assay [2] concerns B16-F10. The assay can be described thus: Induction of apoptosis in mouse B16F10 cells assessed as viable cells at 6.25 uM incubated for 48 hrs by Annexin-V-FITC/propidium iodide staining-based flow cytometric analysis (reference value: 94%). It counts as functional. The note with it: B16-F10, 48 h, read-out: Activity. The procedure, abridged:
(§1)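 F10 cells were exposed to 0, 3.125, 6.25, 12.5 or 25 µM for 48 h. Cells were stained with Annexin V/PI and read by flow cytometry. Data are mean ± SD of three independent experiments.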

In assay [3] the test system is B16-F10. Nature of the assay: Induction of apoptosis in mouse B16F10 cells assessed as early apoptosis cells at 12.5 uM incubated for 48 hrs in presence of apoptosis inhibitor z-VAD-fmk by Annexin-V-FITC/propidium iodide staining-based flow cytometric analysis (reference value: 3.83%). It counts as functional.
The subject of assay [4] is B16-F10. The assay can be described thus: Induction of apoptosis in mouse B16F10 cells assessed as early apoptosis cells at 3.125 uM incubated for 48 hrs in presence of apoptosis inhibitor z-VAD-fmk by Annexin-V-FITC/propidium iodide staining-based flow cytometric analysis (reference value: 3.83%). Format: functional.
In assay [5] the target is T1, Prostaglandin G/H synthase 2 (Homo sapiens, UniProt P35354).
T1 sequence (P35354 whole entry): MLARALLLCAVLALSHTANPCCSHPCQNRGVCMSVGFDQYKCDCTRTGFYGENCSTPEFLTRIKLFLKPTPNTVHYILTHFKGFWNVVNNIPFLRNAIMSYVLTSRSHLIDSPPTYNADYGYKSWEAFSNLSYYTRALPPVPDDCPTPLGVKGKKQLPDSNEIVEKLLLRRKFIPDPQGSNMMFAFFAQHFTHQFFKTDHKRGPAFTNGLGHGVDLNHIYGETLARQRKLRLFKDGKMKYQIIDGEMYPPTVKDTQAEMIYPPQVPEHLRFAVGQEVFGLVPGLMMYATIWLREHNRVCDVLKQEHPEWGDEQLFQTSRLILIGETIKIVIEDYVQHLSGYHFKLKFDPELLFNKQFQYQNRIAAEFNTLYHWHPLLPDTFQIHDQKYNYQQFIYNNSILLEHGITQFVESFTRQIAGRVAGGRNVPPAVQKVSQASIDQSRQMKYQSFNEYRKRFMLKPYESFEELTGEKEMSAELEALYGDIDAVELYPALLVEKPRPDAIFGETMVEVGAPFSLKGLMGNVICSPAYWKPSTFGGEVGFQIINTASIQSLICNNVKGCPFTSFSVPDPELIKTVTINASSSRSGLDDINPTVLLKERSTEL
The assay can be described thus: Inhibition of COX2 (unknown origin) using arachidonic acid as substrate incubated for 10 mins by Ellman's reagent based COX-1/COX-2 ELISA assay. Background: Ellman's reagent forms a yellow product with free thiols.

The test system of assay [6] is B16-F10. The assay can be described thus: Induction of apoptosis in mouse B16F10 cells assessed as early apoptosis cells at 12.5 uM incubated for 48 hrs by Annexin-V-FITC/propidium iodide staining-based flow cytometric analysis (reference value: 2.93%). Format: functional. The gist of the method:
as §1

For assay [7], the system named is B16-F10. The assay can be described thus: Induction of cell cycle arrest in mouse B16F10 cells assessed as cell accumulation at G1 phase at 3.125 uM incubated for 48 hrs by propidium iodide staining-based flow cytometric analysis (reference value: 59.73%). It counts as functional.
Assay [8] deals with B16-F10. Nature of the assay: Induction of apoptosis in mouse B16F10 cells assessed as early apoptosis cells at 3.125 uM incubated for 48 hrs by Annexin-V-FITC/propidium iodide staining-based flow cytometric analysis (reference value: 2.93%). It counts as functional. The procedure, abridged: as §1
In assay [9] the test system is B16-F10. Nature of the assay: Induction of apoptosis in mouse B16F10 cells assessed as late apoptosis cells at 25 uM incubated for 48 hrs in presence of apoptosis inhibitor z-VAD-fmk by Annexin-V-FITC/propidium iodide staining-based flow cytometric analysis (reference value: 3.13%). Format: functional.
Assay [10] concerns B16-F10. Nature of the assay: Induction of cell cycle arrest in mouse B16F10 cells assessed as cell accumulation at S phase at 25 uM incubated for 48 hrs by propidium iodide staining-based flow cytometric analysis (reference value: 14.16%). Format: functional.
The subject of assay [11] is B16-F10. Nature of the assay: Induction of apoptosis in mouse B16F10 cells assessed as late apoptosis cells at 25 uM incubated for 48 hrs by Annexin-V-FITC/propidium iodide staining-based flow cytometric analysis (reference value: 2.88%). Format: functional. The procedure, abridged:
as §1

The subject of assay [12] is B16-F10. The assay can be described thus: Induction of cell cycle arrest in mouse B16F10 cells assessed as cell accumulation at G1 phase at 25 uM incubated for 48 hrs by propidium iodide staining-based flow cytometric analysis (reference value: 59.73%). Format: functional.
Assay [13] has as its system B16-F10. The assay can be described thus: Induction of cell cycle arrest in mouse B16F10 cells assessed as increase in cell accumulation at G2 phase at incubated for 48 hrs by propidium iodide staining-based flow cytometric analysis. Format: functional.

pIC50: −log10 of the molar value.

Results on one compound are retold here after ChEMBL document CHEMBL4346661, “Design, synthesis and evaluation of novel diaryl-1,5-diazoles derivatives bearing morpholine as potent dual COX-2/5-LOX inhibitors and antitumor agents” (Eur J Med Chem, 2019).

Turning to `NS(=O)(=O)c1ccc(-n2nc(C(=O)NCCCN3CCOCC3)cc2-c2ccc(C(F)(F)F)cc2)cc1`, the Activity with B16-F10 [1] came to 0.845%; in the assay on B16-F10 [3], 6.13%; in the assay with B16-F10 [4], 4.31%; with B16-F10 [6], 20.5%; in the assay with B16-F10 [7], 55.36%; with B16-F10 [8] it was 7.97%. The Activity is 9.1% in the assay with B16-F10 [9]; 12.87% in the assay on B16-F10 [10]; 6.11% with B16-F10 [11]; 50.93% in the assay on B16-F10 [12]; “Dose-dependent effect” in the assay on B16-F10 [13]. In addition, the viability at 6.25 µM with B16-F10 [2] stood at 77.2%. Besides, in assay [5], the negative-log IC50 (pIC50) (in general, the IC50 on a negative log10 scale, so that one unit is a factor of ten) is 6.77.
